Test results from PubChem BioAssay AID743238 (Broad Institute, 2013).
The whole screen tested about 360,000 compounds, of which about 200 (0.056%) were called active.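 The calls were made as follows: active = mean normalized replicate activation at least 10% and every replicate at or above 10%; inconclusive = only one of the two criteria met; inactive = mean below 10% and not all replicates reach 10%.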 The sample as a whole holds a higher share of actives than the screen did.

Experiment: activators of inactive X chromosome reactivation, primary screen, imaging, XiGFP fibroblasts, GFP high-content imaging, set 2 (AID 743238);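 also: 0% = median of on-plate neutral control wells and 100% = ellipticine 6 µM median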
Details: XiGFP mouse fibroblasts, % GFP-positive cells imaging, 3 d; at 7.58 µM; stronger effect = higher value; cells co-treated with 5-aza-dC sensitizer; scaled so ellipticine positive control = 100%
Summary of the method: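 Assay system: SV40-immortalized XiGFP fibroblast cells, line 68-5-11; buffer or medium: DMEM plus 5-aza-dC sensitizer; compound: one concentration, pinned; timing: compounds 3 days, fix/stain 15 min at room temperature; benchmarks: positive control ellipticine, 6 µM final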

Structure (SMILES)	activation
CO[C@@H]1CN(C)C(=O)c2cc(NC(=O)C3CCCC3)ccc2OC[C@@H](C)N(C(=O)Nc2ccc(C(F)(F)F)cc2)C[C@H]1C	0.0025% (inactive)
COc1ccccc1-c1ccc([C@H]2[C@@H](CO)N(CC3CC3)C23CN(S(C)(=O)=O)C3)cc1	0.04% (inactive)
COc1ccc(NC(=O)N(C)C[C@@H]2OCCCC[C@H](C)Oc3ccc(NS(=O)(=O)c4c(C)noc4C)cc3C(=O)N([C@@H](C)CO)C[C@@H]2C)cc1	0.115% (inactive)
C[C@H](CO)N1C[C@H](C)[C@@H](CN(C)S(=O)(=O)c2cccs2)Oc2ccc(NC(=O)Nc3ccc(C(F)(F)F)cc3)cc2CC1=O	-0.017% (inactive)
C[C@@H](NC(=O)C[C@H]1C[C@@H]2c3cc(NC(=O)Nc4ccccc4F)ccc3O[C@@H]2[C@H](CO)O1)c1ccccc1	0.315% (inactive)
O=C(Nc1ccc(F)cc1)N1CC(=O)N2[C@H](CO)[C@H](c3ccc(C#Cc4ccccc4)cc3)[C@H]2C1	0.018% (inactive)
CCCC#Cc1ccc([C@H]2[C@H]3CN(C(=O)Nc4cc(F)ccc4F)CC(=O)N3[C@H]2CO)cc1	0.26% (inactive)
CNC(=O)C[C@H]1CC[C@@H]2[C@H](COc3ccc(NC(=O)Nc4cccc(F)c4)cc3C(=O)N2C)O1	0.022% (inactive)
CC(=O)N(C)C[C@H]1Oc2ncc(C#Cc3ccc(F)cc3)cc2C(=O)N([C@H](C)CO)C[C@@H]1C	-1.15% (inactive)
CC=Cc1ccc2n(c1=O)C[C@@H]1[C@@H](CO)[C@H](C(=O)NC3CCCC3)[C@H]2N1C(=O)c1cnccn1 (mixture of isomers)	0.002% (inactive)
CO[C@@H]1CN(C)C(=O)c2ccc(NC(=O)C3CC3)cc2OC[C@H](C)N(C(=O)c2ccccc2)C[C@@H]1C	0.643% (inactive)
C[C@@H]1CCCCO[C@H](CN(C)C(=O)CCCN(C)C)[C@H](C)CN([C@@H](C)CO)C(=O)c2cc(NS(=O)(=O)c3ccc(Cl)cc3)ccc2O1	0.114% (inactive)
N#C/C(=C/c1ccc(N2CCCCC2)o1)C(=O)NCCc1c[nH]c2ccccc12	119% (active)
OC[C@H]1[C@@H](c2ccc(C#Cc3ccccc3F)cc2)[C@H]2CN(CC3CCOCC3)CCCCN21	-0.0285% (inactive)
CC[C@H]1CC=CC[C@@H](C)Oc2ccccc2C(=O)N(C)[C@H](Cc2ccccc2)C(=O)N1 (mixture of isomers)	-0.034% (inactive)
CCCNC(=O)N1C[C@@H](C)[C@@H](OC)CN(C)C(=O)c2ccc(NC(=O)C3CCC3)cc2OC[C@@H]1C	-0.29% (inactive)
C[C@@H]1CN([C@H](C)CO)C(=O)c2cccc(NS(C)(=O)=O)c2O[C@@H]1CN(C)S(=O)(=O)c1cccs1	-1.35% (inactive)
CO[C@@H]1CN(C)C(=O)c2cc(NC(=O)c3cccc(F)c3)ccc2OC[C@H](C)N(C)C[C@@H]1C	-0.118% (inactive)
